Measured values taken from ChEMBL document CHEMBL4308845, “Allosteric Activation of Striatal-Enriched Protein Tyrosine Phosphatase (STEP, PTPN5) by a Fragment-like Molecule” (J Med Chem, 2019).
The source made the active and inactive calls. The rule behind the calls is not given here.

How the values were obtained:
[1] = target: T1, Tyrosine-protein phosphatase non-receptor type 5 (Homo sapiens, UniProt P54829); experiment: Binding affinity to human 15N-labeled STEP PTP domain (281 to 563 residues) expressed in Escherichia coli OD2 by 1H,15N TROSY NMR spectral analysis
T1 sequence (P54829 whole entry): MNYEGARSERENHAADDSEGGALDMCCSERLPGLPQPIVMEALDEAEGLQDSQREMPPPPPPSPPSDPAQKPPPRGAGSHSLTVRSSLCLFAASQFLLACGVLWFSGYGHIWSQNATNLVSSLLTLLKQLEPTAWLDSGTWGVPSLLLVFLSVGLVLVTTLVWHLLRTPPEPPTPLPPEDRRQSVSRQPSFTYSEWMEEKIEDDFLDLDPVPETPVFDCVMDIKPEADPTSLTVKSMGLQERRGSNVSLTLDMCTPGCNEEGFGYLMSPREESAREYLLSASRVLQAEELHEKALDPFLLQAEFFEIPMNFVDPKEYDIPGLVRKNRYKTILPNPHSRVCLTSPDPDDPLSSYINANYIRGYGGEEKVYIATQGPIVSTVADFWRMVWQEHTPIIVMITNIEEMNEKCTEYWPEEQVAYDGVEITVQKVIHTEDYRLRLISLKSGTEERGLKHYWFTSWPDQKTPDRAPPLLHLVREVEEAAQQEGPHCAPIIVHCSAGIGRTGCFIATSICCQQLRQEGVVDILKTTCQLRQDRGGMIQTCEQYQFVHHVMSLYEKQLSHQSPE
Method in brief: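 40 μM ¹⁵N-labeled STEP PTP domain (expressed in ¹⁵N OD2 medium) in 20 mM Tris-d11, 100 mM NaCl, 1 mM TCEP, pH 7.4, 8% D₂O, with 500 μM ligand and 1% DMSO-d₆ at 298 K. 2D spectra of 192 transients were compared by hand with the protein reference spectrum.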

[2] = species: Homo sapiens; experiment: Activation of human STEP46 (197 to 565 residues) expressed in Escherichia coli BL21(DE3) at 500 uM using biotin-pFyn peptide substrate after 60 mins by AlphaLISA assay relative to control
Method in brief: (§1)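 STEP46 (50 nM final) with biotinylated pFyn peptide (20 nM final) and compound in 1% DMSO, 60 min at room temperature in the dark. Detection by anti non-phospho Src/Tyr416 antibody in stop buffer containing 10 μM orthovanadate, plus protein A acceptor and streptavidin donor beads, 15 min each. % CTL computed against enzyme (100%) and no-enzyme (0%) controls.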

[3] = target: T1, Tyrosine-protein phosphatase non-receptor type 5; experiment: Binding affinity to human STEP PTP domain (281 to 563 residues) expressed in Escherichia coli BL21(DE3) by ITC
Method in brief: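 Desalted STEP PTP domain in 10 mM HEPES, 200 mM NaCl, 0.5 mM TCEP, pH 7.5. 200 μM protein titrated with 18 × 2 μL injections of 2 mM ligand at 25 °C. Single-site model fit gave ΔH, n, ΔS and Ka; mean ± SD of three independent titrations.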

[4] = target: T2, Tyrosine-protein phosphatase non-receptor type 2 (Homo sapiens) (UniProt P17706); experiment: Activation of human TCPTP (2 to 345 residues) at 500 uM using biotin-Ahx-EDT-pY-Y-RKG-amide as substrate measured after 2 hrs by AlphaLISA assay
T2 sequence (whole entry): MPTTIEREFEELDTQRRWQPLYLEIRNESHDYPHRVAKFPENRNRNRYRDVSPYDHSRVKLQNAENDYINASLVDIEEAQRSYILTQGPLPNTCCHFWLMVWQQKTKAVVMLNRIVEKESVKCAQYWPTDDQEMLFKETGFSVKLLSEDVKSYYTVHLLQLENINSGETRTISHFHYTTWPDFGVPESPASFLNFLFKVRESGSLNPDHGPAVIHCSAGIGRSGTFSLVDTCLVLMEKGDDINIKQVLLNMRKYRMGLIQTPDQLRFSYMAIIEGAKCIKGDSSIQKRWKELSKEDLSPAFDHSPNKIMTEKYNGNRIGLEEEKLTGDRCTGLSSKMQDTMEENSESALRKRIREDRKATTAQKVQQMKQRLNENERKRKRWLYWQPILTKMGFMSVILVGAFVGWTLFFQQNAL
Method in brief: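 In-house TC-PTP (2−345) at 500 pM final, preincubated 10 min at 24 °C with compound (up to 500 μM), then EDT-pY-Y-RKG-amide substrate (1.4 μM final); 1.5 h at 24 °C, stopped with 200 μM orthovanadate. Competition AlphaScreen with biotin-Ahx-EDT-pY-Y-RKG-amide (2.5 nM) and antibody 4G10 (500 pM), 2 h at 24 °C. Quantified from on-plate standard curve.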

[5] = target: T3, Tyrosine-protein phosphatase non-receptor type 1 (Homo sapiens) (UniProt P18031); experiment: Binding affinity to human PTP1B by 1H,15N TROSY NMR spectral analysis
T3 sequence (whole entry): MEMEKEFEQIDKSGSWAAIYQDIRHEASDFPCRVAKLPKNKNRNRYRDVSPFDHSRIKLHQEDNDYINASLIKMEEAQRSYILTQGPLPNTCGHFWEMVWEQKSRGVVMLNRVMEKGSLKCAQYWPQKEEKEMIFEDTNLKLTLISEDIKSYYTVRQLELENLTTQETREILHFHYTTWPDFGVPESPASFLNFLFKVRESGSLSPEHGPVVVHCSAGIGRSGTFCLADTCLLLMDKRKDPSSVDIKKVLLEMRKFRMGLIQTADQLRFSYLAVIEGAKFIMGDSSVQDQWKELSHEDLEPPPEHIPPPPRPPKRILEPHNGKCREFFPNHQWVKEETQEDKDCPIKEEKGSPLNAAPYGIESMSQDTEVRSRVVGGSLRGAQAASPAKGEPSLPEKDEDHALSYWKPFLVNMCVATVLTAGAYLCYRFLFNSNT

[6] = species: Homo sapiens; experiment: Activation of human STEP46 (197 to 565 residues) expressed in Escherichia coli BL21(DE3) using biotin-pFyn peptide substrate after 60 mins by AlphaLISA assay; method in brief: as §1
[7] = target: T3, Tyrosine-protein phosphatase non-receptor type 1 (Homo sapiens); experiment: Activation of human PTP1B (1 to 405 residues) at 500 uM preincubated for 10 mins followed by pFYN substrate addition and measured after 1.5 hrs by AlphaLISA assay
Method in brief: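 In-house PTP1B (1−405) at 500 pM final, preincubated 10 min at 24 °C with compound (up to 500 μM), then EDT-pY-Y-RKG-amide (1.4 μM final) or pFYN (20 μM final) added; 1.5 h at 24 °C, humidified. Stopped with 200 μM orthovanadate. Competition AlphaScreen using biotin-Ahx-EDT-pY-Y-RKG-amide (2.5 nM), anti-pTyr antibody 4G10 (500 pM), beads (5 μg/mL each), 2 h at 24 °C. Read against on-plate substrate standard curve.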

[8] = target: T4, Tyrosine-protein phosphatase non-receptor type 5 (Homo sapiens) (UniProt P54829); experiment: Activation of human STEP PTP domain (281 to 563 residues) expressed in Escherichia coli BL21(DE3) assessed as ratio of Kcat to Km at 500 uM using pFyn peptide substrate after 60 mins by RapidFire MS/MS assay (reference value: 400 +/- 20 /M/s)
T4 sequence (whole entry): T1 sequence (P54829 whole entry)

## N=C(N)Nc1cc(C2CCNCC2)cc(C(F)(F)F)c1
[1]
  Kd: 38 µM
[2]
  Activity: 56%
[3]
  Kd: 800 µM
[4]
  Activity: inactive
[5]
  Activity: inactive
[6]
  Activity: Dose-dependent effect
[7]
  Activity: inactive
[8]
  Ratio: 650 M⁻¹ s⁻¹
